The target of assay [1] is T1, Vitamin D3 receptor (Homo sapiens, UniProt P11473).
T1 sequence (P11473 whole entry): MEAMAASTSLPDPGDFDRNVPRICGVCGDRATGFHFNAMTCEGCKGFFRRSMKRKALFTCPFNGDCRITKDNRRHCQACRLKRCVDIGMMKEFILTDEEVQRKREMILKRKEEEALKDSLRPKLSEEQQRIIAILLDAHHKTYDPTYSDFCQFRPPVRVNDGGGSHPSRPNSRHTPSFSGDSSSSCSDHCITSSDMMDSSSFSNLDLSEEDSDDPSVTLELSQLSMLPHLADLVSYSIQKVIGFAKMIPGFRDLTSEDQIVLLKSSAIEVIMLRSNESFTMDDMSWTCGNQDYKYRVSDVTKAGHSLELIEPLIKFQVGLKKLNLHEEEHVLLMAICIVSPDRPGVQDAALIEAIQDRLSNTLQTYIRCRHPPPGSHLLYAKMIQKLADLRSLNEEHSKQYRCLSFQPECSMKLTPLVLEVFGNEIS
The experiment in a line: Displacement of [3H]-1,25-(OH)2D3 from N-terminal GST-tagged human recombinant vitamin D receptor ligand binding domain expressed in Escherichia coli BL21 (DE3) pLys S after 16 hrs. For orientation: Displacement assays read how much labelled ligand stays bound in the presence of the test substance.

The target in assay [2] is T2, Vitamin D3 receptor (Homo sapiens) (UniProt P11473).
T2 sequence (whole entry): T1 sequence (P11473 whole entry)
The assay is described as follows: Ratio of 1,25-(OH)2D3 IC50 to test compound IC50 for displacement of [3H]-1,25-(OH)2D3 from N-terminal GST-tagged human recombinant vitamin D receptor ligand binding domain expressed in Escherichia coli BL21 (DE3) pLys S after 16 hrs.

Assay [3] deals with T2, Vitamin D3 receptor (Homo sapiens). The assay is described as follows: Antagonist activity at human vitamin D receptor expressed in African green monkey COS7 cells assessed as inhibition of 1,25D3-induced transactivation after 16 hrs by dual luciferase reporter gene assay. The class given is cell-based. In outline: (§1)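 Cells were co-transfected with full-length human VDR expression plasmid (pCMX-hVDR), a luciferase reporter carrying three copies of mouse osteopontin VDRE (SPPx3-TK-Luc), and a sea pansy luciferase internal control (pRL-CMV), then read by dual luciferase assay. Activity is scaled so that 10−8 M 1,25D3 equals 1 in Cos7 and 10−9 M 1,25D3 equals 1 in HEK293. Inhibition was tested in the presence of 1,25D3.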

Assay [4] has the same target. The assay is described as follows: Partial agonist activity at human vitamin D receptor expressed in HEK293 cells after 16 hrs by dual luciferase reporter gene assay. The class given is cell-based. In short, it runs like this: as §1
On the technique in general: Reporter assays use an easily measured gene product as a stand-in for the process of interest.

Assay [5] shares this target. The assay is described as follows: Agonist activity at human vitamin D receptor expressed in African green monkey COS7 cells after 16 hrs by dual luciferase reporter gene assay. The class given is cell-based. In outline:
as §1

Assay [6] has the same target. The experiment in a line: Antagonist activity at VP16-fused human vitamin D receptor in HEK293 cells assessed as inhibition of ligand-induced GAL4-fused SRC1 coactivator recruitment by dual luciferase assay. The class given is cell-based.
Assay [7] has the same target. The assay is described as follows: Antagonist activity at VP16-fused human vitamin D receptor in HEK293 cells assessed as inhibition of ligand-induced GAL4-fused RXRalpha recruitment by dual luciferase assay. The class given is cell-based.
The target of assay [8] is T1, Vitamin D3 receptor.

The record followed here is ChEMBL document CHEMBL4017538, “Vitamin D Analogues with a p-Hydroxyphenyl Group at the C25 Position: Crystal Structure of Vitamin D Receptor Ligand-Binding Domain Complexed with the Ligand Explains the Mechanism Underlying Full Antagonistic Action” (J Med Chem, 2017).

SMILES strings stand for the structures. Activity calls are given as the source filed them. The calls are words filed in the database; no cut-off is given here.

Usually IC50 stands for the concentration at which inhibition is half-maximal.

As for `C=C1[C@H](O)CC(=C/C=C2\CCC[C@]3(C)[C@@H]([C@H](C)CCCC(OC)c4ccc(O)cc4)CC[C@@H]23)C[C@H]1O` (stereo partly specified), at Vitamin D3 receptor [1], the 50% inhibitory concentration (IC50) stood at 102 nM. Also, the relative affinity (IC50 ref/IC50 test) in assay [2] stood at 0.0049.

In the case of `C=C1[C@H](O)CC(=C/C=C2\CCC[C@]3(C)[C@@H]([C@H](C)CCCC(=O)c4ccc(O)cc4)CC[C@@H]23)C[C@H]1O`, in assay [3], the “antagonist activity (qualitative)” value was “Active”. In assay [4], the outcome was Active. Besides, on Vitamin D3 receptor [1], the IC50 is 84 nM. The relative affinity (IC50 ref/IC50 test) in assay [2] was determined as 0.006.

On to `C=C1[C@H](O)CC(=C/C=C2\CCC[C@]3(C)[C@@H]([C@H](C)[C@@H](CCCC)CCC(O)c4ccc(O)cc4)CC[C@@H]23)C[C@H]1O` (stereo partly specified), for which the “antagonist activity (qualitative)” value in assay [3] is “Dose-dependent effect”. The outcome in assay [4] was Active. For the same molecule, on Vitamin D3 receptor [1], the concentration for half-maximal inhibition (IC50) came out at 17 nM. Further, the relative affinity (IC50 ref/IC50 test) in assay [2] is 0.0094. In addition, the outcome in assay [5] was inactive.

For the molecule `C=C1[C@H](O)CC(=C/C=C2\CCC[C@]3(C)[C@@H]([C@H](C)CCCC(O)(c4ccc(O)cc4)c4ccc(O)cc4)CC[C@@H]23)C[C@H]1O`, the inhibition result in assay [6] and in assay [7] was “Active” each time. Moreover, the IC50 at Vitamin D3 receptor [1] is 520 nM; against Vitamin D3 receptor [8], 800 nM. Further, the relative affinity (IC50 ref/IC50 test) in assay [2] stood at 0.00096. For the same molecule, the outcome in assay [5] was inactive.

Regarding `C=C1[C@H](O)CC(=C/C=C2\CCC[C@]3(C)[C@@H]([C@H](C)[C@@H](CCCC)CCC(=O)c4ccc(O)cc4)CC[C@@H]23)C[C@H]1O`, the inhibition result in assay [6] is “Active”. Further, at Vitamin D3 receptor [1], the IC50 amounted to 20 nM. Also, the relative affinity (IC50 ref/IC50 test) in assay [2] was determined as 0.028. Further, the outcome in assay [5] was inactive. In addition, the inhibition result in assay [7] is “inactive”.

In the case of `C=C1[C@H](O)CC(=C/C=C2\CCC[C@]3(C)[C@@H]([C@H](C)[C@@H](CCCC)CCC(OC)c4ccc(O)cc4)CC[C@@H]23)C[C@H]1O` (stereo partly specified), in assay [3], the “antagonist activity (qualitative)” value is “Active”. Moreover, in assay [4], the result was Active. Moreover, at Vitamin D3 receptor [1], the IC50 came out at 23 nM. In addition, the relative affinity (IC50 ref/IC50 test) in assay [2] was found to be 0.031.

As to `C=C1[C@H](O)CC(=C/C=C2\CCC[C@]3(C)[C@@H]([C@H](C)[C@@H](CCCC)CCC(O)(c4ccc(O)cc4)c4ccc(O)cc4)CC[C@@H]23)C[C@H]1O`, the inhibition entry in assay [6] was “Active”. Also, the IC50 on Vitamin D3 receptor [1] is 130 nM; against Vitamin D3 receptor [8], 400 nM. In assay [2], the relative affinity (IC50 ref/IC50 test) stood at 0.0042. The outcome in assay [5] was inactive. In addition, the inhibition entry in assay [7] was “inactive”.

On to `C=C1[C@H](O)CC(=C/C=C2\CCC[C@]3(C)[C@@H]([C@H](C)CCCC(O)c4ccc(O)cc4)CC[C@@H]23)C[C@H]1O` (stereo partly specified), for which the “antagonist activity (qualitative)” value in assay [3] was “Active”. Besides, in assay [4], the result was Active. Also, the half-inhibitory concentration (IC50) at Vitamin D3 receptor [1] came out at 36 nM. Further, the relative affinity (IC50 ref/IC50 test) in assay [2] came out at 0.0044.
